Results as given in ChEMBL document CHEMBL2434823, “Design, synthesis and biological activities of some 7-aminocephalosporanic acid derivatives” (Eur J Med Chem, 2013).
The source made the active and inactive calls. The calls are words filed in the database; no cut-off is given here.

Tests used:
[1] = test system: Enterococcus faecalis; experiment: Antimicrobial activity against Enterococcus faecalis ATCC 29212; type: functional
How it was run: (§1)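 Compound stocks were 20.000 µg/mL in hexane. DMSO diluted 1:10 served as the solvent control, and ampicillin was the reference drug.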

[2] = test system: Bacillus cereus; experiment: Antimicrobial activity against Bacillus cereus 702 Roma; type: functional; how it was run: as §1
[3] = test system: Candida albicans; experiment: Antimicrobial activity against Candida albicans ATCC 60193; type: functional
[4] = test system: Staphylococcus aureus; experiment: Antimicrobial activity against Staphylococcus aureus ATCC 25923; type: functional; how it was run: as §1
[5] = test system: Mycolicibacterium smegmatis; experiment: Antimicrobial activity against Mycobacterium smegmatis ATCC 607; type: functional
[6] = molecular target: Urease (Canavalia ensiformis) (UniProt P07374); experiment: Inhibition of jack bean urease using urea as substrate assessed as ammonia production at 250 ug/ml after 15 mins relative to control
How it was run: (§2)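 Jack bean urease in pH 8.2 buffer (100 mM urea, 0.01 M K2HPO4, 1 mM EDTA, 0.01 M LiCl) was incubated with compound for 15 min at room temperature. Ammonia was measured by the indophenol method (phenol/nitroprusside, then NaOH/NaOCl) at A625 after 20 min. Inhibition % = 100 − (OD test/OD control)×100. […] Thiourea was the standard.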

[7] = test system: Yersinia pseudotuberculosis; experiment: Antimicrobial activity against Yersinia pseudotuberculosis ATCC 911; type: functional
How it was run: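 Compounds were dissolved in […] as 20.000 µg/mL stocks. Ampicillin (10 µg) was the reference antibacterial, and DMSO diluted 1:10 was the solvent control.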

[8] = test system: Saccharomyces cerevisiae; experiment: Antimicrobial activity against Saccharomyces cerevisiae RSKK 251; type: functional
[9] = test system: Pseudomonas aeruginosa; experiment: Antimicrobial activity against Pseudomonas aeruginosa ATCC 43288; type: functional; how it was run: as §1
[10] = test system: Saccharomyces cerevisiae; experiment: Antimicrobial activity against Saccharomyces cerevisiae RSKK 251 at 5 ug; type: functional; settings: read-out: IZ
How it was run: (§3)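 Compounds were dissolved in […] as 20.000 µg/mL stocks. Fluconazole (5 µg) was the reference antifungal, and DMSO diluted 1:10 was the solvent control.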

[11] = test system: Candida albicans; experiment: Antimicrobial activity against Candida albicans ATCC 60193 at 5 ug; type: functional; settings: read-out: IZ; how it was run: as §3
[12] = test system: Bacillus cereus; experiment: Inhibition of Bacillus cereus metallo beta-lactamase assessed as nitrocefin substrate hydrolysis at 1 mM after 20 mins
How it was run: (§4)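 Commercial B. cereus metallo-β-lactamase (1.5 µM solution) was combined with nitrocefin (150 µM solution) and compound in 25 mM PIPES pH 7.0 containing 100 µM ZnSO4. A486 was read continuously for 20 min at 37 °C. Residual activity was taken relative to the no-inhibitor control, in triplicate. Screening used 1 mM final; IC50 came from a concentration series. HgCl2 was the positive control.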

[13] = Inhibition of Bacillus cereus metallo beta-lactamase assessed as nitrocefin substrate hydrolysis after 20 mins; how it was run: as §4
[14] = molecular target: Urease (Canavalia ensiformis, UniProt P07374); experiment: Inhibition of jack bean urease using urea as substrate assessed as ammonia production after 15 mins; how it was run: as §2
[15] = molecular target: Urease (Canavalia ensiformis) (UniProt P07374); experiment: Inhibition of jack bean urease using urea as substrate assessed as ammonia production at 100 ug/ml after 15 mins relative to control

Chain of Urease (Canavalia ensiformis) (P07374 whole entry, looked up): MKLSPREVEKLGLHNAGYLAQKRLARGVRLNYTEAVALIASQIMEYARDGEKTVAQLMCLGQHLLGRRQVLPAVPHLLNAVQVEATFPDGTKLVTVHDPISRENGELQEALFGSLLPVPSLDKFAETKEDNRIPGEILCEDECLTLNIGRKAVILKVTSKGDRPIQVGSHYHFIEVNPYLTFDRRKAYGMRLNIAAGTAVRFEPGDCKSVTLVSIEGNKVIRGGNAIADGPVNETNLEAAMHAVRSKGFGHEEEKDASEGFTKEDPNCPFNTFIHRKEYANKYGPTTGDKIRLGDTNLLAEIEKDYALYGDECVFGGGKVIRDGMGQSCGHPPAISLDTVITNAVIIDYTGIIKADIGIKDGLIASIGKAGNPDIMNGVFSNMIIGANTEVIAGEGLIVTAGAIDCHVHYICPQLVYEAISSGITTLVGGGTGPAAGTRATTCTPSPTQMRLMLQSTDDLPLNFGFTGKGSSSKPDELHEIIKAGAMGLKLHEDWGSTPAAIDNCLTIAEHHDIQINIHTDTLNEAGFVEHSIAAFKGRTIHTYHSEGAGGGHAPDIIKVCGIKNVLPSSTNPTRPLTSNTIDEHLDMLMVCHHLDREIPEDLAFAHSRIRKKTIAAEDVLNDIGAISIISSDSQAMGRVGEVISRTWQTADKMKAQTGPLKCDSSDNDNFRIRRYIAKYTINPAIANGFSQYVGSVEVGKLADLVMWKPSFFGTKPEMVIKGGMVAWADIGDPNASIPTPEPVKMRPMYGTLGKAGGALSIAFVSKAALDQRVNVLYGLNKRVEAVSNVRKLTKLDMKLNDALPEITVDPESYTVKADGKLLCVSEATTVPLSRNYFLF
Chain of Urease (P07374 whole entry): as the sequence (P07374 whole entry, looked up) above

| Compound | inhibition zone (IZ) [1] | inhibition zone (IZ) [2] | inhibition zone (IZ) [3] | inhibition zone (IZ) [4] | inhibition zone (IZ) [5] | inhibition [6] | inhibition zone (IZ) [7] | inhibition zone (IZ) [8] | inhibition zone (IZ) [9] | zone of inhibition at 5 µg/disc [10] | zone of inhibition at 5 µg/disc [11] | inhibition [12] | IC50 [13] | IC50 [14] | inhibition [15] |
| --- | --- | --- | --- | --- | --- | --- | --- | --- | --- | --- | --- | --- | --- | --- | --- |
| CC(=O)OCC1=C(C(=O)O)N2C(=O)[C@@H](NS(=O)(=O)c3ccc(N)cc3)[C@H]2SC1 | 16 mm | 18 mm | 14 mm | 20 mm | 12 mm | 1% | 12 mm | 20 mm | 30 mm | – | – | – | – | – | – |
| OC(Cn1cncn1)(Cn1cncn1)c1ccc(F)cc1F [FLUCONAZOLE] | – | – | – | – | – | – | – | – | – | > 25 mm | 25 mm | – | – | – | – |
| CN[C@@H]1[C@H](O[C@H]2[C@H](O[C@H]3[C@H](O)[C@@H](O)[C@H](N=C(N)N)[C@@H](O)[C@@H]3N=C(N)N)O[C@@H](C)[C@]2(O)C=O)O[C@@H](CO)[C@H](O)[C@H]1O [STREPTOMYCIN] | – | – | – | – | 35 mm | – | – | – | – | – | – | – | – | – | – |
| CC(=O)OCC1=C(C(=O)O)N2C(=O)[C@@H](NS(=O)(=O)c3ccc(NC(=S)NCc4ccccc4)cc3)[C@H]2SC1 | 10 mm | 8 mm | 8 mm | 15 mm | 16 mm | – | 8 mm | 10 mm | 6 mm | – | – | – | – | – | – |
| CC(=O)OCC1=C(C(=O)O)N2C(=O)[C@@H](NS(=O)(=O)c3ccc(/N=C4/SC(=O)CN4Cc4ccccc4)cc3)[C@H]2SC1 | 10 mm | 8 mm | 10 mm | 22 mm | 16 mm | – | 8 mm | 18 mm | 8 mm | – | – | – | – | – | – |
| MERCURIC CHLORIDE [listing 1 of 2 here] | – | – | – | – | – | – | – | – | – | – | – | 76% | – | – | – |
| CC(=O)OCC1=C(C(=O)O)N2C(=O)[C@@H](NS(=O)(=O)c3ccc(/N=c4/sc(-c5ccc(Cl)cc5)cn4-c4ccccc4)cc3)[C@H]2SC1 | inactive | 8 mm | 10 mm | inactive | 16 mm | 15% | 6 mm | 14 mm | 6 mm | – | – | – | – | – | – |
| CC(=O)OCC1=C(C(=O)O)N2C(=O)[C@@H](NS(=O)(=O)c3ccc([N+](=O)[O-])cc3)[C@H]2SC1 | 6 mm | 8 mm | inactive | 23 mm | inactive | 28% | inactive | inactive | – | – | – | 18% | – | – | – |
| O=C1CN(Cc2ccccc2)/C(=N\c2ccc(S(=O)(=O)Cl)cc2)S1 | 10 mm | 10 mm | 10 mm | 18 mm | 12 mm | – | inactive | 18 mm | inactive | – | – | – | – | – | – |
| O=S(=O)(Cl)c1ccc(/N=c2/sc(-c3ccc(Cl)cc3)cn2Cc2ccccc2)cc1 | 18 mm | 6 mm | 10 mm | 16 mm | 10 mm | – | inactive | 20 mm | inactive | – | – | – | – | – | – |
| O=S(=O)(Cl)c1ccc(/N=c2/oc(-c3ccc(Cl)cc3)cn2Cc2ccccc2)cc1 | 8 mm | 6 mm | 8 mm | 18 mm | 12 mm | 21% | inactive | 10 mm | inactive | – | – | – | – | – | – |
| O=S(=O)(Cl)c1ccc(NC(=S)Nc2ccccc2)cc1 | inactive | inactive | 8 mm | 6 mm | inactive | 21% | inactive | 15 mm | inactive | – | – | – | – | – | – |
| MERCURIC CHLORIDE [listing 2 of 2 here] | – | – | – | – | – | – | – | – | – | – | – | – | 93 µM | – | – |
| CC(=O)OCC1=C(C(=O)O)N2C(=O)[C@@H](NS(=O)(=O)c3ccc(NC(=O)Nc4ccccc4)cc3)[C@H]2SC1 | 8 mm | 10 mm | 8 mm | 15 mm | 10 mm | – | 8 mm | 8 mm | 6 mm | – | – | – | – | – | – |
| O=C(Nc1ccccc1)Nc1ccc(S(=O)(=O)Cl)cc1 | inactive | inactive | 8 mm | 6 mm | inactive | 100% | inactive | 15 mm | inactive | – | – | – | – | 388 µM | 39.3% |
| O=S(=O)(Cl)c1ccc(NC(=S)NCc2ccccc2)cc1 | 16 mm | 18 mm | 8 mm | 30 mm | 17 mm | – | 25 mm | 8 mm | 20 mm | – | – | – | – | – | – |
| CC(=O)OCC1=C(C(=O)O)N2C(=O)[C@@H](NC(=O)CN3CCN(c4ccc([N+](=O)[O-])cc4F)CC3)[C@H]2SC1 | 8 mm | 10 mm | 15 mm | 18 mm | 22 mm | – | 6 mm | 30 mm | inactive | – | – | 24% | 1170 µM | – | – |
| O=C(Cl)CN1CCN(c2ccc([N+](=O)[O-])cc2F)CC1 | 8 mm | 8 mm | 15 mm | 15 mm | inactive | 25% | inactive | 30 mm | inactive | – | – | – | – | – | – |
| Nc1ccc(S(=O)(=O)Cl)cc1 | 12 mm | 15 mm | 13 mm | 18 mm | 10 mm | – | 12 mm | 20 mm | 28 mm | – | – | – | – | – | – |
| O=C(NCc1ccccc1)Nc1ccc(S(=O)(=O)Cl)cc1 | 16 mm | 18 mm | 18 mm | 30 mm | 15 mm | 23% | 25 mm | 20 mm | 20 mm | – | – | – | – | – | – |
| CC(=O)OCC1=C(C(=O)O)N2C(=O)[C@@H](NS(=O)(=O)c3ccc(NC(=O)NCc4ccccc4)cc3)[C@H]2SC1 | 10 mm | 10 mm | 10 mm | 18 mm | 14 mm | – | 10 mm | 10 mm | 8 mm | – | – | – | – | – | – |
| O=S(=O)(Cl)c1ccc(/N=c2/sc(-c3ccc(Cl)cc3)cn2-c2ccccc2)cc1 | 8 mm | 8 mm | 10 mm | 18 mm | 12 mm | 3% | inactive | 22 mm | inactive | – | – | – | – | – | – |
| CC(=O)OCC1=C(C(=O)O)N2C(=O)[C@@H](NS(=O)(=O)c3ccc(NC(=S)Nc4ccccc4)cc3)[C@H]2SC1 | 10 mm | 12 mm | 14 mm | 18 mm | 18 mm | – | 10 mm | 22 mm | 8 mm | – | – | – | – | – | – |
| CC(=O)OCC1=C(C(=O)O)N2C(=O)[C@@H](NS(=O)(=O)c3ccc(/N=c4/sc(-c5ccc(Cl)cc5)cn4Cc4ccccc4)cc3)[C@H]2SC1 | 8 mm | inactive | 10 mm | 22 mm | inactive | – | 8 mm | inactive | 8 mm | – | – | 64% | 543 µM | – | – |
